# Screening data (PubChem)
# This is a sample that favours compounds with a hit; in the whole collection about 0.63% have one here.
# DSG3 Ab inh: inhibitors of pemphigus antibody binding to DSG3, primary screen, biochemical, bead-based, flow cytometry, scFv-GFP; Desmoglein-3 (Homo sapiens), P32926; DSG3-coupled beads, scFv-anti-DSG3-GFP binding; stronger effect = lower value; binding (percent of control), % at 10 µM; hit rate 0.48% among 310,000;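 active means binding more than 3 SD below its plate's average and above zero; inconclusive means below that plate limit but binding exactly zero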
# Target sequence (P32926 whole entry, looked up): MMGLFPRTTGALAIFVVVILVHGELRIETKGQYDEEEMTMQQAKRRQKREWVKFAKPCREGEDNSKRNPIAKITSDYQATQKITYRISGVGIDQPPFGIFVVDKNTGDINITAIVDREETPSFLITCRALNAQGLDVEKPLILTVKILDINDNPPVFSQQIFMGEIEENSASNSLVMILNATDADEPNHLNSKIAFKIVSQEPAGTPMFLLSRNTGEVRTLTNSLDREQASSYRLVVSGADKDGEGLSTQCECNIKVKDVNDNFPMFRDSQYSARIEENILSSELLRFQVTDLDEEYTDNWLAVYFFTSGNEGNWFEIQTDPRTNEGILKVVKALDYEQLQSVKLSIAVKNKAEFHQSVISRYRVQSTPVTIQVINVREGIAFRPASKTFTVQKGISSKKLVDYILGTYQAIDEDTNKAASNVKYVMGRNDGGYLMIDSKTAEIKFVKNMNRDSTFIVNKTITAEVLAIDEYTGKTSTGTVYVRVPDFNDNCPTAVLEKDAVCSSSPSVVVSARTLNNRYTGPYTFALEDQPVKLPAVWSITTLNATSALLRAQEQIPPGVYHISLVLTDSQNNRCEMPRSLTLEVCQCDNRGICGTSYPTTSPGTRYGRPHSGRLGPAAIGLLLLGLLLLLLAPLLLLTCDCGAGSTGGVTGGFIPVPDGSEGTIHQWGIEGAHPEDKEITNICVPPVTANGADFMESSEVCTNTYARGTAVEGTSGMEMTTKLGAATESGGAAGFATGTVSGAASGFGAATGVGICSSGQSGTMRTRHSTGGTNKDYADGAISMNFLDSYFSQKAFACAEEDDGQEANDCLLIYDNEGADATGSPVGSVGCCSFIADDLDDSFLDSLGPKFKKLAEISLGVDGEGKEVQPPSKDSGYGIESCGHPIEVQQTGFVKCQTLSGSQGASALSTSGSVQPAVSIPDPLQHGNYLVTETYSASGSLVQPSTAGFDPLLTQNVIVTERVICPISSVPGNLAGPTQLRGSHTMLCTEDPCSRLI
# MT1-MMP act inh: blockers of MT1-MMP proenzyme processing, primary screen, HT1080 RFP-PRO-GFP cells, GFP/RFP fluorescence. Matrix metalloproteinase-14 (Homo sapiens), P50281. GFP/RFP ratio fluorescence, overnight; percent of plate control window, DMSO zero. GFP/RFP ratio change, % at 20 µM. hit rate 0.061% among 360,000. AID 651647, 2012;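 active means GFP/RFP ratio change of at least 30% with cell ATP level not reduced by more than half and red fluorescence within 50% of control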
#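 Material – HT1080 RFP-PRO-GFP cells · Control set – DMSO wells and RFP-L50D-GFP cells · Incubation – overnight cell settling, then overnight compound exposure, 37 °C, 5% CO2 · Compound dosing – single-point 20 µM compound, 1% DMSO · Read-out – GFP/RFP fluorescence ratio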
# GSK3beta inhib: human GSK3beta kinase inhibitors, primary screen, biochemical, cell-free homogeneous, HTS. GST-GSK3beta kinase, ADP-Glo luminescence, 60 min; stronger effect = lower value. activity score (negative = inhibition), % at 10 µM. hit rate 0.038% among 300,000;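 active means more than half of replicate wells score below -50%, meaning over 50% inhibition versus plate controls; inconclusive means some replicates but at most half score below -50%; inactive means no replicate scores below -50%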;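 further: 0% = median DMSO wells and -100% = median GW8510 positive control wells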
#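 Assay system: GST-fused GSK3beta enzyme, cell-free / Medium: Tris pH 7.5 buffer with MgCl2, DTT, BSA, heparin / Also added: peptide substrate plus 25 µM ATP (final) / Compound: 10 µM single point / Timing: kinase reaction with compound 60 min at room temperature / Detection: ADP-Glo luminescence / Benchmarks: DMSO neutral wells and GW8510 at 20 µM as positive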
# STK33 kinase inh: inhibitors of purified STK33 kinase, primary screen, biochemical, ADP-Glo luminescence, homogeneous, cell-free. Serine/threonine-protein kinase 33 (Homo sapiens), Q9BYT3. MBP phosphorylation. inhibition, % at 10 µM. hit rate 0.073% among 320,000. AID 2661, 2010;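 active means inhibition at or above 25%, using the most active replicate where run in duplicate; inactive means inhibition below 25%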
# GSK3 alpha inh: blockers of GSK3A enzyme activity – biochemical, luminescence, cell-free homogeneous, HTS, primary screen | Glycogen synthase kinase-3 alpha (Homo sapiens), P49840 | GSK-3 alpha kinase, ADP-Glo luminescence, 60 min | inhibition, % at 10 µM | hit rate 0.1% among 320,000 | AID 2650, 2010;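 active means more than half of replicates show inhibition above 20%; inconclusive means some but at most half of replicates above 20% inhibition; inactive means no replicate shows inhibition above 20%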;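 further: GST-tagged GSK-3 alpha with peptide substrate and 25 µM ATP; 0% = DMSO neutral wells and 100% = GW8510 positive control wells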
# An asterisk follows results filed as active; ? = inconclusive; . = no result shown.
SMILES,DSG3 Ab inh,MT1-MMP act inh,GSK3beta inhib,STK33 kinase inh,GSK3 alpha inh
O=C(CN(C1CCCCC1)C1CCCCC1)N1CCc2ccccc2C1,41*,.,-1,0,-1
CC(C)(C)c1ccc(C(O)c2ncc(-c3ccc(F)cc3)[nH]2)cc1 (stereo unspecified),.,1,.,.,.
O=C(COC(=O)/C=C/c1ccc(Br)o1)Nc1ccc2[nH]c(=O)[nH]c2c1,57*,0,1,1,-1
CS(=O)(=O)N1CCN(c2ccc([N+](=O)[O-])c(NCc3cccnc3)c2)CC1,25*,4,1,0,2
Nc1ccc(C2=Nc3cccc4cccc(c34)N2)cc1,90,-5,4,.,.
CCOC(=O)C1=CC[C@@H](c2ccccc2)N(S(=O)(=O)c2ccc(C)cc2)[C@H]1C=C(C)C,.,-8,.,.,.
CC(C)c1cn(CC[C@@H]2CC[C@@H](NC(=O)C3CCCCC3)[C@@H](CO)O2)nn1,.,-1,.,.,.
CC1(C(=O)Nc2ccc3c(c2)OCCO3)CN(S(C)(=O)=O)CC(=O)N1CCc1ccccc1F (stereo unspecified),.,0,.,.,.
O=c1[nH]c2cc3ccccc3cc2nc1-c1nnnn1C1CCCC1,.,-15,.,.,.
COc1ccc(CC(=O)Nc2cccc(-c3csc(C)n3)c2)cc1,-20*,3,3,0,-4
Cc1snc(S(=O)(=O)/C(C#N)=N/Nc2cccc(C(F)(F)F)c2)c1C#N,74*,10,7,3,-5
O=c1[nH]c(=S)[nH]c2nc(-c3cccs3)cc(C(F)(F)F)c12,71*,4,1,-4,0
O=C(CCCCCCN1C(=O)c2ccccc2C1=O)NC1CCCCC1,-5.7*,3,1,0,3
Cc1ccc(-n2sc3ccccc3c2=O)cc1,.,4,-2,-4,3
Fc1ccc(/C=N/Nc2ncnc3nc[nH]c23)cc1F,104,3,-21,8,65*
O=C(CSc1nnc(CCCO)n1-c1ccccc1)Nc1nccs1,107,-3,-1,-1,1
Nc1nonc1-n1nnc(C(=O)N/N=C/c2ccccc2F)c1-c1cccs1,103,-6,0,2,64*
CC(C)c1ccc(NC(=O)CN2C(=O)COc3ccc(S(=O)(=O)N4CCOCC4)cc32)cc1,74*,.,6,1,-13
CC1CC2=C(NC(=S)NC2c2ccccc2F)/C(=C/c2ccccc2F)C1 (stereo unspecified),17*,-2,0,1,1
Clc1ccccc1CSc1nnc(-c2ccncc2)o1,.,-4,1,0,54*
Cc1ccccc1-c1cc2nc(NCc3ccc4occc4c3)n(C)c(=O)c2s1,.,-2,.,.,.
COC(=O)C(Sc1ccc(Cl)cc1)C1SC(=S)N(Cc2ccccc2)C1=O (stereo unspecified),106,-7,.,.,.
CCOc1ccc(N2CSC(=S)N(c3ccc(OCC)cc3)C2)cc1,76*,2,-4,-1,-2
Cc1noc(C)c1CSCC(=O)Nc1cc(S(=O)(=O)N2CCCCC2)ccc1OC(C)C,100,2,0,-1,-2
CC(=O)N1c2ccc(S(=O)(=O)N3CCCC(C(=O)N4CCC(C)CC4)C3)cc2CC1C (stereo unspecified),-9.0*,1,1,1,-1
SMILES,DSG3 Ab inh,MT1-MMP act inh,GSK3beta inhib,STK33 kinase inh,GSK3 alpha inh
COc1cc2c(cc1OC)C(C)N(C(=O)Cn1ncc3c1-c1ccccc1OC3)CC2 (stereo unspecified),89*,-2,3,0,0
C=CCn1nc(C(=O)Nc2ccc(OC)cc2)cc1-c1sc(NC(=O)c2ccccc2)nc1C,.,-4,.,.,.
COc1ccc(C(C)=O)cc1COc1ccc(Cl)cc1Cl,83*,-4,-2,-4,-1
Cn1nnc2sc3c(c2c1=O)CCCC3,79*,1,-30,-1,50
O=C(Oc1ccccc1)N1CCCC1,104,6,0,-1,-1
COCCNc1nc(-c2ccccc2F)c2sc(-c3ccccc3)cc2n1,.,-7,.,.,.
CC1(C(=O)N2CCC(CO)(Cc3cccc(C(F)(F)F)c3)CC2)CC1,98*,7,-2,-1,0
COc1ccc(C(C(=O)Nc2ccc(F)cc2)N2CCN(C(=O)c3ccco3)CC2)cc1 (stereo unspecified),.,0,.,.,.
CC(C)(C)OC(=O)N1CCCN(C(=O)Nc2ccccc2)CC1,87*,1,0,-2,1
CCOC(=O)[C@]12CCC=C1N(Cc1ccc(Cl)cc1Cl)C(=O)[C@H](CC(=O)N1CCOCC1)C2,.,2,.,.,.
CC(C)Oc1ccc(C2CC(=O)N(c3ccccc3)C2=O)cc1 (stereo unspecified),99,6,0,0,-2
CSCCC(C(=O)Nc1c(C)cccc1C)n1c(COc2ccc(C)cc2)nc2ccccc21 (stereo unspecified),.,-16,.,.,.
CN(C)c1ccc(CC(=O)N2CCCCC2c2cc(C(=O)Nc3ccccc3)no2)cc1 (stereo unspecified),.,-8,.,.,.
Cc1ccc(C)c(NC(=S)NC2CC3CCC(C2)N3Cc2ccco2)c1 (stereo unspecified),80*,-2,-1,0,-4
COCCCn1c(=O)c2ccccc2n(CC(=O)NCCC2=CCCCC2)c1=O,107,-2,2,2,-2
Nc1c(CO)nnn1-c1ccccc1,98,-12,-21,1,50*
CCN(CC)c1ccc(/C=C2\NC(=O)NC2=O)cc1,81,0,4,-1,2
COc1cccc2c1NC(C(=O)O)C1CC=CC21 (stereo unspecified),13*,11,-3,6,1
COc1cc(C(=O)Nc2cc(-c3cn4cccnc4n3)ccc2C)cc(OC)c1OC,91,4,1,-1,0
COc1ccc([C@H]2CC(=O)C[C@@H](CCn3cc(CCc4ccccc4)nn3)O2)cc1,.,4,.,.,.
Cn1cc([C@]2(O)C(=O)Nc3ccc(OC(F)(F)F)cc32)c2ccccc21,.,5,.,.,.
COc1ccc(CNC[C@H]2O[C@@H](n3ccc(=O)[nH]c3=O)[C@H](O)[C@@H]2O)cc1,.,4,.,.,.
O=C(NCc1ccccc1)C1CCCC1,.,.,0,3,6
C/C=C/Cn1c(SCc2ccc(C)cc2)nc2c1c(=O)[nH]c(=O)n2C,71*,.,4,-3,-4
